Reference: ChEMBL document CHEMBL3120131, “Lipoxygenase inhibitors derived from marine macroalgae” (Bioorg Med Chem Lett, 2014)

What was measured:
[1] = target: T1, Seed linoleate 9S-lipoxygenase (Glycine max) (UniProt P24095); experiment: Inhibition of soybean lipoxygenase at 100 uM
T1 sequence (whole entry): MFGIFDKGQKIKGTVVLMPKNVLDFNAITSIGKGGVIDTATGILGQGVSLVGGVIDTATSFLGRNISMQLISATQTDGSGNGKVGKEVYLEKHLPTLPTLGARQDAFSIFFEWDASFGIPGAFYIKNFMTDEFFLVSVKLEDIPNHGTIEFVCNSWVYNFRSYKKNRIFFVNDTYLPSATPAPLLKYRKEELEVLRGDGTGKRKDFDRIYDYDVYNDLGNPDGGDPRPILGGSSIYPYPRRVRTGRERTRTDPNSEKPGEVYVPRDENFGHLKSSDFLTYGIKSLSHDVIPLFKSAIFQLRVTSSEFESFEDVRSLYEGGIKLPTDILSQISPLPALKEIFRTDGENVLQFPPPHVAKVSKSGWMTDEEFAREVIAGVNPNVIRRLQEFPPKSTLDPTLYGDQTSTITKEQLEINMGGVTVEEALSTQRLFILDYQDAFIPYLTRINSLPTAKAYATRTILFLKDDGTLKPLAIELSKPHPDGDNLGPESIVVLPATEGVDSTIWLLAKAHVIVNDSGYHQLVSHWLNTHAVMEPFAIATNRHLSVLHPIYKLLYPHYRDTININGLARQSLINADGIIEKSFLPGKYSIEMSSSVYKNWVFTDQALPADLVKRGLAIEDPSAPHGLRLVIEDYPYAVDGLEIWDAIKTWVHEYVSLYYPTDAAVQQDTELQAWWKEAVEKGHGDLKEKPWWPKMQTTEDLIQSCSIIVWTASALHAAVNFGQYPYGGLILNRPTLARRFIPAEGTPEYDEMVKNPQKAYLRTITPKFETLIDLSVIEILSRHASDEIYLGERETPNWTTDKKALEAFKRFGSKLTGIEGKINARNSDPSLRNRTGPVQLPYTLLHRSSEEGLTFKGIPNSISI
In short: (§1)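 Soybean LOX (0.4 mg/mL stock in 100 mM borate, pH 9.0) and methanol-dissolved sample were pre-incubated 5 min at 27.5°C in 20 mM 3-dimethylaminobenzoic acid/borate pH 9.0. Argon-flushed substrate was added and the mixture held 5 min at 27.5°C. Stopped with MBTH–hemoglobin in phosphate pH 5.0; after 5 min, 1% SDS was added and A598 compared against control.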

[2] = target: T1, Seed linoleate 9S-lipoxygenase (Glycine max); experiment: (§2) Inhibition of soybean lipoxygenase; in short: as §1
[3] = target: T2, Seed linoleate 9S-lipoxygenase (Glycine max, UniProt P24095); experiment: as §2; in short: as §1
T2 sequence (P24095 whole entry): T1 sequence (whole entry)

SMILES: C=Cc1c(C)c2cc3nc(c4c5[nH]c(cc6nc(cc1[nH]2)C(C)=C6CC)c(C)c5C(=O)C4)[C@@H](CCC(=O)OC/C=C(\C)CCC[C@H](C)CCC[C@H](C)CCCC(C)C)[C@@H]3C
- inhibition [1]: 29.4%

SMILES: C=CCCC/C=C\C/C=C\C/C=C\C/C=C\CCCCC
- inhibition [2]: Dose-dependent effect
- IC50 [3]: 40 µM

SMILES: C=Cc1c(C)c2cc3nc(c4c5[nH]c(cc6nc(cc1[nH]2)C(C)=C6CC)c(C)c5C(=O)[C@@H]4C(=O)OC)[C@@H](CCC(=O)OC/C=C(\C)CCC[C@H](C)CCC[C@H](C)CCCC(C)C)[C@@H]3C
- inhibition [1]: 37.6%

SMILES: C=Cc1c(C)c2cc3nc(c4c5[nH]c(cc6nc(cc1[nH]2)C(C)=C6CC)c(C)c5C(=O)C4)[C@@H](CCC(=O)O)[C@@H]3C
- inhibition [1]: 15%

SMILES: C=CCCC/C=C\C/C=C\C/C=C\C/C=C\C/C=C\CC
- inhibition [2]: Dose-dependent effect
- IC50 [3]: 5 µM

SMILES: C=Cc1c(C)c2cc3nc(c4c5[nH]c(cc6nc(cc1[nH]2)C(C)=C6CC)c(C)c5C(=O)[C@@H]4C(=O)OC)[C@@H](CCC(=O)O)[C@@H]3C
- inhibition [1]: 6.5%

SMILES: CC(Cc1ccc(O)c(O)c1)C(C)Cc1ccc(O)c(O)c1 (stereo not given) [NORDIHYDROGUAIARETIC ACID]
- inhibition [1]: 12.7%
- IC50 [3]: 400 µM
